High-throughput results deposited in PubChem by Broad Institute.
A selection: hits, their analogues and other compounds. The true share with any hit is near 2.7%.
S100A4 inh HTS – inhibitors of human S100A4 binding to myosin IIA peptide | 0.14% of 360,000 active | AID 652163 | S100A4/TAMRA-MyoIIA peptide fluorescence polarization | P26447 | inhibition, % at 10.7 µM;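 active means mean inhibition of at least 70% across replicates, with every replicate also reaching that level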
Target sequence (P26447 whole entry, looked up): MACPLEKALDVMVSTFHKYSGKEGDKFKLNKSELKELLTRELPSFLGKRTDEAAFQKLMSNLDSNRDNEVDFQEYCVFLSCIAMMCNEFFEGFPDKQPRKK
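Test system: S100A4 monomer protein; Medium: HEPES pH 7.2 with CaCl2, KCl, NaCl, DTT, Triton; Probe or stimulus: TAMRA-labelled myosin IIA heavy-chain peptide probe, 5 nM; Doses: one dose per compound; Times: polarization read 5 min after assay mix addition, stable 5–60 min; Benchmarks: neutral control DMSO, positive control TFP.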
DENV2 CPE rescue – protects cells from dengue virus 2 cytopathic effect; DENV2-infected cells, cytopathic effect rescue, plate reader; CPE inhibition, % at 9.99 µM; 1.7% of 350,000 active; in the data active means CPE inhibition above about 20%, passing the limit was not always enough; tested in BHK-21 cells;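 further: 0% = median of neutral control wells and 100% = median of positive control wells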
AF4-AF9 inh – inhibitors of human MLL-AF4/AF9 interaction | P42568 | AlphaScreen, biotin-AF4 peptide binding to FLAG-AF9 | inhibition, % at 10 µM | 0.47% of 350,000 active | AID 651704;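 active means every replicate reaching a set inhibition limit, whatever the replicate mean, cut at about 25% in these data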;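 further: 0% = plate neutral control median and 100% = total signal loss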
Target sequence (P42568 whole entry, looked up): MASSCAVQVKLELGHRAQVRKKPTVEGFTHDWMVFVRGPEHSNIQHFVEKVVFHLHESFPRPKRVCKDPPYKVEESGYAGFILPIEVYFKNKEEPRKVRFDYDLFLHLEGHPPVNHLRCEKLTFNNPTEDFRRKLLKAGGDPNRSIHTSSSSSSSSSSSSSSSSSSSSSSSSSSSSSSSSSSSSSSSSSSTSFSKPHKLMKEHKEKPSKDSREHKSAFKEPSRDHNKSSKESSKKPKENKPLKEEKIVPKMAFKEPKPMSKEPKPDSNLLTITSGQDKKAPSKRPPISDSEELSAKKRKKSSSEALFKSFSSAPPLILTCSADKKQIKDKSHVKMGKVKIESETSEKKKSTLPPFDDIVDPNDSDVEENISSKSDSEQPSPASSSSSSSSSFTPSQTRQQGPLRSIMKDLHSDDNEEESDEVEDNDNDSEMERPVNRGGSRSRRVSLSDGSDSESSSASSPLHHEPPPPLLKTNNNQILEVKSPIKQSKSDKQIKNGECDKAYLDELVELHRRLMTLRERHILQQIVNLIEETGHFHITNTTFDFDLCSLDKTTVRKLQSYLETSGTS
CaV13 ICDI inh – Primary screen for inhibitors of IQ motif and Ca2+-dependent inactivation inhibitor domain binding in CACNA1D, Förster resonance energy transfer in living cells, …; AID 743397; HEK cells, CFP/YFP FRET ICDI-IQ, plate reader, 10 min; percent FRET-ratio fall versus neutral wells; inhibition, % at 12.3 µM; 0.098% of 340,000 active;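 active means mean replicate inhibition of at least 30% and at least 1% of replicates passing that level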;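 further: 0% = median of the neutral control wells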
SIRT5 block – blocks human SIRT5 desuccinylation of peptide | Q9NXA8 | Purified SirT5, succinyl-peptide AMC, trypsin-coupled fluorescence | inhibition, % at 15 µM | 1.1% of 330,000 active; in the data active means inhibition above about 15%
* hit, by the source's call; ? = inconclusive; . = no result shown.

SMILES	S100A4 inh HTS	DENV2 CPE rescue	AF4-AF9 inh	CaV13 ICDI inh	SIRT5 block
CN(CC(=O)Nc1ccc(Cl)cc1)C(=O)CCc1nc2sc3c(c2c(=O)[nH]1)CCCC3	0.4	30.7*	-1.8	-2.4	-1.2
O=C(NCCN1CCC(n2c(=O)[nH]c3ccccc32)CC1)c1cccnc1	-10.5	3.2	-0.3	-9.8	-4.9
CC(=O)OC1CCC2(C)C(CCC3C2CC(=O)C2(C)C3CC(C3CCCC3=O)C2C(C)=O)C1 (configuration not stated)	-2.0	-4.4	-0.9	-15.2	15.1*
CN(C)CCCNC(=O)[C@H]1[C@H](CO)[C@H]2Cn3c(ccc(-c4ccccc4)c3=O)[C@@H]1N2C	2.7	46.7*	-1.1	.	-5.5
O=C(C[C@H]1C=C[C@H](NC(=O)Cc2ccccn2)[C@@H](CO)O1)NCCc1ccncc1	1.8	23.2*	-1.8	.	11.1
O=C(c1ccc(F)cc1)N1CCCCN2[C@H](CO)[C@@H](c3ccc(-c4ccccc4)cc3)[C@H]2C1	1.4	-8.0	4.9	.	2.3
CO[C@H]1CN(C)C(=O)c2cc(NC(C)=O)ccc2OC[C@H](C)N(C(=O)CC2CC2)C[C@@H]1C	1.5	35.9*	-2.0	.	-0.9
C[C@H](NC(=O)C[C@@H]1C[C@H]2c3cc(NC(=O)Nc4ccc(C(F)(F)F)cc4)ccc3O[C@H]2[C@H](CO)O1)c1ccccc1	-8.2	-2.0	-0.9	.	3.4
C[C@H]1CN([C@@H](C)CO)C(=O)c2c(c3ccccc3n2C)-c2ccccc2CO[C@@H]1CN(C)S(=O)(=O)c1ccc(Cl)cc1	-34.9	13.7	0.8	.	-0.5
O=C(NCc1nc2ccccc2[nH]1)C1=C[C@@H](c2ccc(C(F)(F)F)cc2)C[C@@H](OCCCCO)O1	-2.7	-10.4	-4.6	-6.0	1.7
Cc1ccc(-c2ccc([C@@H]3[C@H]4CN(C(=O)c5ccncc5)CC(=O)N4[C@H]3CO)cc2)cc1	3.3	-8.9	1.4	.	-4.1
CCC(=O)N(C)C[C@@H]1Oc2cc(C#C[C@@H](C)O)ccc2S(=O)(=O)N([C@H](C)CO)C[C@@H]1C	13.1	-6.7	-0.4	.	5.1
O=C1CN(Cc2ccc(F)cc2)C[C@@H]2[C@@H](c3ccc(-c4ccccc4F)cc3)[C@H](CO)N12	111.7*	6.7	-4.5	.	1.1
C[C@@H]1CN([C@H](C)CO)C(=O)c2cccc(NC(=O)C3CC3)c2O[C@H]1CN(C)Cc1ccc2c(c1)OCO2	2.3	-1.6	0.1	.	0.0
COc1ccc(S(=O)(=O)N2CC3(CN(C(=O)CN(C)C)[C@H](CO)c4c3c3ccc(OC)cc3n4C)C2)cc1	2.3	102.3*	18.9	.	4.8
CO[C@@H](CN(C)C(=O)Nc1ccc(Cl)cc1)[C@H](C)CN(Cc1ccccc1Cl)[C@H](C)CO	7.8	2.3	1.3	.	4.9
Cc1oc2c(C)c3oc(=O)c(CCC(=O)NCCN4CCOCC4)c(C)c3cc2c1C	-2.6	29.2*	2.0	.	.
C/C=C/c1ccc([C@H]2[C@@H](CO)N3C(=O)CN(S(=O)(=O)c4cccc(F)c4)C[C@@H]23)cc1	4.3	43.1*	1.2	.	-0.4
O=C(C[C@H]1C[C@@H]2c3cc(NC(=O)C4CCC4)ccc3O[C@@H]2[C@@H](CO)O1)NCc1ccc(-c2ccccc2)cc1	-25.2	3.6	-0.9	.	23.0*
Cc1cccc(NC(=O)C2CCN(S(=O)(=O)c3ccc4c(c3)NC(=O)CO4)CC2)c1C	-3.9	-0.2	-0.5	-2.1	-2.4
C[C@@H]1CN([C@H](C)CO)C(=O)CCCn2nncc2CO[C@@H]1CN(C)C(=O)c1ccc2ccn(C)c2c1	7.0	-3.6	-1.4	.	0.6
COc1ccc(Br)cc1CN1CCC(N2CCCC2)CC1	-2.2	25.3*	-1.4	-19.6	1.5
Cc1ccc(S(=O)(=O)N[C@H]2CC[C@@H](CC(=O)NCc3ccncn3)O[C@@H]2CO)cc1	-26.8	-13.6	-0.5	.	-5.3
C[C@H]1CN([C@@H](C)CO)C(=O)c2cc(Br)cnc2O[C@@H]1CN(C)Cc1ccccc1	4.6	8.4	-2.3	.	0.4
CCc1cnc(N2[C@@H](C#N)[C@@H](c3ccccc3C3=CCCC3)[C@@H]2CO)s1	42.5	20.4*	-1.0	.	-1.8
SMILES	S100A4 inh HTS	DENV2 CPE rescue	AF4-AF9 inh	CaV13 ICDI inh	SIRT5 block
COc1ccc2c3c([nH]c2c1)[C@H](CO)N(C(=O)Nc1cccc(F)c1)CC31CN(S(=O)(=O)c2ccccc2)C1	.	79.2*	0.9	.	.
Cc1ccc(S(=O)(=O)N(C)C[C@@H]2OCCCC[C@H](C)Oc3ccc(NC(=O)NC4CCCCC4)cc3C(=O)N([C@@H](C)CO)C[C@@H]2C)cc1	-1.2	-4.7	-2.7	.	0.1
COCC(=O)N1C[C@@H](C)[C@@H](OC)CN(C)C(=O)c2ccc(NC(=O)c3cc(C)on3)cc2OC[C@@H]1C	16.0	5.4	-1.8	.	34.1*
Cc1nc(SCc2cccc(C(=O)O)c2)nc2c1CCCC2	1.8	?	-1.7	-3.0	52.1*
CCOC(=O)c1ccccc1-n1c(C)cc(C2N=C(N)Nc3nc4ccccc4n32)c1C (configuration not stated)	1.6	-0.9	25.5*	-7.8	-2.8
CC(=O)N(C)C[C@@H]1Oc2ncc(C#CC(C)(C)O)cc2C(=O)N([C@@H](C)CO)C[C@@H]1C	-11.7	-8.3	-19.7	.	1.2
CN(C)CC(=O)N1[C@H](CO)[C@H](c2ccccc2)C12CN(CCC(F)(F)F)C2	-1.4	20.9*	0.8	.	13.0
C[C@@H]1CN([C@@H](C)CO)C(=O)Cc2cc(NS(=O)(=O)c3ccccc3)ccc2O[C@H]1CN(C)Cc1ccc(Cl)c(Cl)c1	7.0	-6.8	4.9	.	20.5*
O=C(C[C@H]1CC[C@@H]2[C@H](COC[C@H](O)CN2CCc2ccccc2)O1)NCc1ccc(Oc2ccccc2)cc1	-7.1	-20.9	3.5	.	7.3
Cc1noc(C)c1S(=O)(=O)Nc1ccc2c(c1)C(=O)N([C@@H](C)CO)C[C@@H](C)[C@H](CN(C)Cc1ccc(C(F)(F)F)cc1)OCCCC[C@H](C)O2	18.4	10.4	-0.5	.	9.2
C/C=C/c1ccc([C@@H]2[C@@H](CN(C(=O)COC)C(C)C)N(C(C)=O)[C@H]2CO)cc1	4.2	-4.7	-0.6	.	17.1*
C[C@@H]1CN([C@@H](C)CO)C(=O)Cc2cc(NC(=O)c3ccncc3)ccc2O[C@@H]1CN(C)C(=O)Nc1ccc2c(c1)OCO2	-14.4	4.6	-2.8	.	-1.6
C[C@H](O)C#Cc1ccc2c(c1)O[C@H](CN(C)C(=O)c1ccccc1)[C@H](C)CN([C@H](C)CO)S2(=O)=O	-2.0	-11.6	2.6	.	0.7
Nc1ccc(CC(N)c2csc(Nc3cc(Oc4ccccc4)ncn3)n2)cc1 (configuration not stated)	-1.4	46.2*	25.3*	-4.0	-0.4
C[C@@H]1CN([C@H](C)CO)C(=O)CCCn2cc(nn2)CO[C@H]1CN(C)Cc1ccc(-c2ccccc2)cc1	-5.1	0.6	4.4	.	0.4
COc1ccc([C@H]2CC(=O)C=C(/C=C/c3ccccc3)C2)cc1OC	-2.2	-5.3	29.5*	11.3	.
COc1ccc(CCN(Cc2cc3ccc(C)cc3n3nnnc23)C(C)=O)cc1OC	-0.9	-4.9	1.5	-4.1	25.7*
COC(=O)C1=C(C)N(Cc2ccc(Br)cc2)C(=S)NC1c1ccc(F)cc1 (configuration not stated)	18.7	-6.6	.	-3.5	3.6
